These results are taken from ChEMBL document CHEMBL3272147, “Nonapeptide ethylamide inhibitors of the luteinizing hormone-releasing hormone (LH-RH) having a D-alanyl residue in position 6 and variations at positions 2 and 3” (1977).

Assay [1] has as its target T1, Gonadotropin-releasing hormone receptor (Rattus norvegicus) (UniProt P30969).
T1 sequence (whole entry): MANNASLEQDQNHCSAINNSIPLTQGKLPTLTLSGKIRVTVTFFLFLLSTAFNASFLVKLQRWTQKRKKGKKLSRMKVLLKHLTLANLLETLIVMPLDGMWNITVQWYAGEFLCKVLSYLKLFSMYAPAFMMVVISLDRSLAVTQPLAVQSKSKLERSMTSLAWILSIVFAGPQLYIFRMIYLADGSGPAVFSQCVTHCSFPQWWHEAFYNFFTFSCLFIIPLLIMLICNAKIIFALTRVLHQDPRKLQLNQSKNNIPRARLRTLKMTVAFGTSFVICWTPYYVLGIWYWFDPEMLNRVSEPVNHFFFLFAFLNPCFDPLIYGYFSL
Briefly: Antagonist activity at LH-RH receptor in Sprague-Dawley rat pituitary gland assessed as change in 0.6 ng/mL LH-RH-induced luteinizing hormone release in medium at 0.1 ug/ml preincubated for 2 hrs followed by LH-RH addition at 5th and 6th hr 5 mins post drug addition and measured every hour for 4 hrs by RIA relative to vehicle-treated control. The gist of the method: (§1)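 Two pituitaries from 20-day-old female Sprague-Dawley rats per 1 mL lactated Ringer's, incubated 6 h at 37 °C with shaking, medium collected and replaced hourly for LH/FSH RIA. Analogue added at I3, I4, I5 and I6; LH-RH added 5 min after the peptide at I5 and I6. Results given as Δ ng/mL against LH-LER-1240-2 and NIH-FSH-S1-based standards, with SEM and p.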

The target of assay [2] is T1, Gonadotropin-releasing hormone receptor (Rattus norvegicus). Briefly: Antagonist activity at LH-RH receptor in Sprague-Dawley rat pituitary gland assessed as change in 0.6 ng/mL LH-RH-induced luteinizing hormone release in medium at 1 ug/ml preincubated for 2 hrs followed by LH-RH addition at 5th and 6th hr 5 mins post drug addition and measured every hour for 4 hrs by RIA relative to vehicle-treated control. A digest of the protocol:
as §1

Assay [3] has the same target. The assay can be described thus: Antagonist activity at LH-RH receptor in Sprague-Dawley rat pituitary gland assessed as change in 0.6 ng/mL LH-RH-induced luteinizing hormone release in medium at 10 ug/ml preincubated for 2 hrs followed by LH-RH addition at 5th and 6th hr 5 mins post drug addition and measured every hour for 4 hrs by RIA relative to vehicle-treated control. A digest of the protocol: as §1

The target is the same in assay [4]. The assay can be described thus: Agonist activity at LH-RH receptor in Sprague-Dawley rat pituitary gland assessed as change in luteinizing hormone release in medium at 100 ug/ml incubated for 4 hrs measured every hour for 4 hrs by RIA relative to vehicle-treated control. A digest of the protocol:
(§2)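 Pituitaries from 20-day-old female Sprague-Dawley rats, two per 1 mL lactated Ringer's, incubated 6 h total at 37 °C with shaking. Medium removed hourly for LH and FSH RIA and replaced with fresh medium. Analogue alone added at I3–I6. Values expressed as ng of standards LH-LER-1240-2 (0.60 NIH-LH-S1 unit/mg) and FSH 2.1 × NIH-FSH-S1 units/mg; change versus control with SEM and p.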

For assay [5] the target is unchanged. Briefly: Antagonist activity at LH-RH receptor in Sprague-Dawley rat pituitary gland assessed as change in 0.6 ng/mL LH-RH-induced follicle-stimulating hormone release in medium at 0.1 ug/ml preincubated for 2 hrs followed by LH-RH addition at 5th and 6th hr 5 mins post drug addition and measured every hour for 4 hrs by RIA relative to vehicle-treated control. A digest of the protocol:
as §1

For assay [6] the target is unchanged. Briefly: Antagonist activity at LH-RH receptor in Sprague-Dawley rat pituitary gland assessed as change in 0.6 ng/mL LH-RH-induced follicle-stimulating hormone release in medium at 1 ug/ml preincubated for 2 hrs followed by LH-RH addition at 5th and 6th hr 5 mins post drug addition and measured every hour for 4 hrs by RIA relative to vehicle-treated control. The gist of the method:
as §1

Assay [7] shares this target. Briefly: Antagonist activity at LH-RH receptor in Sprague-Dawley rat pituitary gland assessed as change in 0.6 ng/mL LH-RH-induced follicle-stimulating hormone release in medium at 10 ug/ml preincubated for 2 hrs followed by LH-RH addition at 5th and 6th hr 5 mins post drug addition and measured every hour for 4 hrs by RIA relative to vehicle-treated control. A digest of the protocol:
as §1

For assay [8] the target is unchanged. The assay can be described thus: Agonist activity at LH-RH receptor in Sprague-Dawley rat pituitary gland assessed as change in follicle-stimulating hormone release in medium at 100 ug/ml incubated for 4 hrs measured every hour for 4 hrs by RIA relative to vehicle-treated control. The gist of the method: as §2
Assay [9] concerns Rattus norvegicus. Briefly: Inhibition of ovulation in 4 day cycling rat at 1.5 mg, sc administered through corn oil between 12 to 12:30 pm on proestrous stage. Type of assay: functional, organism-based. A digest of the protocol:
(§3)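 Antiovulation test in 4-day cycling rats. A single sc injection of analogue in corn oil was given between 12 and 12:30 p.m. on proestrus. Controls received 0.3 mL of vehicle. Ova shed were counted on estrus.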

Assay [10] has as its system Rattus norvegicus. The assay can be described thus: Inhibition of ovulation in 4 day cycling rat at 750 ug, sc administered through corn oil between 12 to 12:30 pm on proestrous stage. Type of assay: functional. The gist of the method: as §3

The source made the active and inactive calls. No cut-off for these calls is given here.

For the compound `CCNC(=O)[C@@H]1CCCN1C(=O)[C@H](CCCNC(=N)N)NC(=O)[C@H](CC(C)C)NC(=O)[C@@H](C)NC(=O)[C@H](Cc1ccc(O)cc1)NC(=O)[C@H](CO)NC(=O)[C@H](CC(C)C)NC(=O)[C@H](Cc1c[nH]c2ccccc12)NC(=O)[C@@H]1CCC(=O)N1`, the Activity is 193 ng/mL in [1]; 73 ng/mL in assay [2]; 36 ng/mL in [3]; 18 ng/mL in [4]; 7370 ng/mL in [5]; 3090 ng/mL in assay [6]. Moreover, the Activity was -1 ng/mL in [7] and 564 ng/mL in assay [8]. Besides, the inhibition entry in the assay on Rattus norvegicus [9] and in the assay with Rattus norvegicus [10] was “Active” each time.
